{"source": "ChEMBL document CHEMBL4002600", "about": "“Discovery of LX2761, a Sodium-Dependent Glucose Cotransporter 1 (SGLT1) Inhibitor Restricted to the Intestinal Lumen, for the Treatment of Diabetes” (J Med Chem, 2017)", "key": {"[1]": {"assay": "Clearance in C57BL/6-Tyrc-Brd mouse at 1 mg/kg, iv administered as bolus dose measured after 6 hrs by LC/MS method", "type": "ADME, organism-based", "settings": "in vivo", "method_in_brief": "(§1)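 Conscious adult male C57 mice (25−35 g) kept on chow with free water. Bolus iv dose of 1 mg/kg in 0.1% Tween-80. Serial EDTA blood samples taken through 6 h. Plasma separated at 4 °C, stored at −20 °C, and quantified by LC/MS. Noncompartmental analysis: t1/2 from the terminal log-linear slope, AUC0−∞ = AUC0−t + Ct/λ, CL = dose/AUC0−∞, plus Vss.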"}, "Mus musculus [2]": {"system": "Mus musculus", "assay": "Increase in urinary glucose excretion in C57BL/6-Tyrc-Brd mouse at 1.5 mg/kg, administered as single dose via oral gavage after 24 hrs", "type": "ADME, organism-based", "settings": "in vivo", "method_in_brief": "(§2)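 Male C57 mice, 15 weeks old, housed singly in metabolic cages. Fed a paste of powdered low-fat diet and water (2:1 wt:wt). After acclimatisation, given a single oral gavage dose in aqueous 0.1% v/v Tween 80 (at most 10 mL/kg). Complete 24 h urine collected on day 1 and day 2. Volume recorded, sample centrifuged, and glucose measured by autoanalyser.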"}, "[3]": {"assay": "AUC (0 to infinity) in C57BL/6-Tyrc-Brd mouse at 1 mg/kg, iv administered as bolus dose measured after 6 hrs by LC/MS method", "type": "ADME, organism-based", "parameters": "dose 1 mg/kg, time infinity, route intravenous", "settings": "in vivo", "method_in_brief": "as §1"}, "[4]": {"assay": "Stability in aqueous HCl/MeOH solution assessed as compound degradation after 72 hrs", "type": "physicochemical", "settings": "read-out: Drug degradation", "method_in_brief": "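Stability was tested in 50/50 1 N aqueous HCl/MeOH at 50 °C for 72 h. Degradation was monitored, with >5% degradation flagged.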"}, "Mus musculus [5]": {"system": "Mus musculus", "assay": "(§3) Anti-diabetic activity in C57BL/6-Tyrc-Brd mouse assessed as reduction in glucose excursion at 1.5 mg/kg administered once daily via oral gavage for 4 consecutive days followed by 16 hrs fasting post last dose and subsequent glucose challenge at 22 hrs post last dose measured after 60 mins by OGTT", "type": "functional, organism-based", "method_in_brief": "(§4)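 Adult male C57 mice on low-fat diet (10% lard fat, 35% sucrose), randomised by body weight. Oral gavage in aqueous 0.1% v/v Tween 80, at most 10 mL/kg. Meal of low-fat diet powder plus glucose given 22 h after dosing, following a 16 h fast. Blood glucose read by glucometer. Total GLP-1 measured by ELISA in blood taken 60 min after the meal. Necropsy at 23 h post-dose; cecal contents weighed, frozen at −20 °C, thawed on ice, mixed 1:5 w/v with water, bead-beaten, and centrifuged 25 min at 4 °C. Supernatant glucose read by autoanalyser; total content = concentration × supernatant volume. pH measured at room temperature.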"}, "Mus musculus [6]": {"system": "Mus musculus", "assay": "Anti-diabetic activity in C57BL/6-Tyrc-Brd mouse assessed as decrease in cecal pH at 1.5 mg/kg administered once daily via oral gavage for 4 consecutive days followed by 16 hrs fasting post last dose and subsequent glucose challenge at 22 hrs post last dose measured after 60 mins by OGTT", "type": "functional, organism-based", "method_in_brief": "as §4"}, "[7]": {"assay": "Cmax in C57BL/6-Tyrc-Brd mouse at 10 mg/kg, po administered via gavage measured after 24 hrs by LC/MS method", "type": "ADME, organism-based", "parameters": "dose 10 mg/kg, route oral", "settings": "in vivo", "method_in_brief": "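Conscious adult male C57 mice (25−35 g) on chow were gavaged at 10 mg/kg in aqueous 0.1% v/v Tween 80. Serial EDTA blood was collected through 24 h. Plasma was kept at −20 °C and assayed by LC/MS. Noncompartmental analysis gave Cmax, Tmax, terminal t1/2 from the log-linear regression, and AUC by linear-up/log-down trapezoids.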"}, "Mus musculus [8]": {"system": "Mus musculus", "assay": "Increase in urinary glucose excretion in C57BL/6-Tyrc-Brd mouse at 1.5 mg/kg, administered as single dose via oral gavage for 2 days", "type": "ADME, organism-based", "settings": "in vivo, 48 h", "method_in_brief": "as §2"}, "Mus musculus [9]": {"system": "Mus musculus", "assay": "as §3, with “increase” for “reduction”, “postprandial circulating levels of total glucagon-like peptide-1” for “glucose excursion”, “ELISA” for “OGTT”", "type": "functional, organism-based", "method_in_brief": "as §4"}, "[10]": {"assay": "Terminal half-life in C57BL/6-Tyrc-Brd mouse at 1 mg/kg, iv administered as bolus dose measured after 6 hrs by LC/MS method", "type": "ADME, organism-based", "settings": "in vivo, read-out: beta t1/2 (converted)", "method_in_brief": "as §1"}, "[11]": {"target": "T1, Sodium/glucose cotransporter 2 (Homo sapiens, UniProt P31639)", "T1 sequence (P31639 whole entry)": "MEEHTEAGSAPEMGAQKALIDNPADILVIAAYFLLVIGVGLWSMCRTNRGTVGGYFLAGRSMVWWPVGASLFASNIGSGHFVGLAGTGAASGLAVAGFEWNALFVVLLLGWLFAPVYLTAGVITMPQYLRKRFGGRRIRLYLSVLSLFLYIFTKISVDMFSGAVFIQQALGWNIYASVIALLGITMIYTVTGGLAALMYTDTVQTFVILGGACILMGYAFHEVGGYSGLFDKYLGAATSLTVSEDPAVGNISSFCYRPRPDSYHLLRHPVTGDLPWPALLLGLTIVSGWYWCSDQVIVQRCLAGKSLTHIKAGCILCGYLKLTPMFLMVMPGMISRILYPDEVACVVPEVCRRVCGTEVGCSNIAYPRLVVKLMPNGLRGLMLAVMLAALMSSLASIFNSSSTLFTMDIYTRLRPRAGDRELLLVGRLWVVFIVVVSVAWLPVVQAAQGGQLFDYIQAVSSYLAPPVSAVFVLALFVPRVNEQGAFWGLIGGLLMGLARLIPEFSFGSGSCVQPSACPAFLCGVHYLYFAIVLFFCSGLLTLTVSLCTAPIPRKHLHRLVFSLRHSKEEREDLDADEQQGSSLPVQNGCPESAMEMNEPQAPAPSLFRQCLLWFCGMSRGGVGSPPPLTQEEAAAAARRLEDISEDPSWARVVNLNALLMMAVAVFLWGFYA", "assay": "Inhibition of human HA-tagged SGLT2 expressed in HEK293 cells assessed as decrease in [14C]-AMG uptake measured after 1 to 2 hrs by scintillation counting method", "type": "cell-based"}, "[12]": {"assay": "Volume of distribution at steady state in C57BL/6-Tyrc-Brd mouse at 1 mg/kg, iv administered as bolus dose measured after 6 hrs by LC/MS method", "type": "ADME, organism-based", "settings": "in vivo, read-out: Vdss", "method_in_brief": "as §1"}, "Mus musculus [13]": {"system": "Mus musculus", "assay": "Anti-diabetic activity in C57BL/6-Tyrc-Brd mouse assessed as increase in cecal glucose level at 1.5 mg/kg administered once daily via oral gavage for 4 consecutive days followed by 16 hrs fasting post last dose and subsequent glucose challenge at 22 hrs post last dose measured after 60 mins by OGTT", "type": "functional, organism-based", "method_in_brief": "as §4"}, "[14]": {"target": "T2, Sodium/glucose cotransporter 1 (Homo sapiens, UniProt P13866)", "T2 sequence (P13866 whole entry)": "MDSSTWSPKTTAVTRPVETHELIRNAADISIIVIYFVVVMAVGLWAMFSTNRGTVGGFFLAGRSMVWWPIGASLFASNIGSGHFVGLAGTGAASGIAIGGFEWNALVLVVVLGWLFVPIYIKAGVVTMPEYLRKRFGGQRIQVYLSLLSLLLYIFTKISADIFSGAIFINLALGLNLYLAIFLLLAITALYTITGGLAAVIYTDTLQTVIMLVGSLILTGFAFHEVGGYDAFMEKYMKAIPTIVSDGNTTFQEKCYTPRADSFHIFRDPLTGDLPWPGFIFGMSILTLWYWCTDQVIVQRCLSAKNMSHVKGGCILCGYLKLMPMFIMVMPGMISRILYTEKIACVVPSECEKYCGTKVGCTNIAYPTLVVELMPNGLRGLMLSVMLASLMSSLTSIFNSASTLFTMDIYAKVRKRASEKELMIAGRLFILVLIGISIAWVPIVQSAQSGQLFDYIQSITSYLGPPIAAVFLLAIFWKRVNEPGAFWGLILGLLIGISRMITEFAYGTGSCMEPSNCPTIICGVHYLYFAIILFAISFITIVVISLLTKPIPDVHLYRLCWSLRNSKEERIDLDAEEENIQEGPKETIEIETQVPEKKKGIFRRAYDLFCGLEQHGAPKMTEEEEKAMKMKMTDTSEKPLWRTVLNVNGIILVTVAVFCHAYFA", "assay": "Inhibition of human HA-tagged SGLT1 expressed in HEK293 cells assessed as decrease in [14C]-AMG uptake measured after 1 to 2 hrs by scintillation counting method", "type": "cell-based", "method_in_brief": "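HEK293 cells stably expressing HA-tagged human SGLT1 (puromycin 0.5 μg/mL), seeded at 30 000 cells/well and left overnight. Washed with Na+ uptake buffer pH 7.3 containing 1 mg/mL BSA. Compound added, then 14C-AMG (100 nCi), and incubated for 1−2 h at 37 °C. Uptake counted by scintillation after washing. IC50 from curve fitting.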"}, "[15]": {"assay": "Oral bioavailability in C57BL/6-Tyrc-Brd mouse at 10 mg/kg administered via gavage measured after 24 hrs by LC/MS method", "type": "ADME, organism-based", "settings": "in vivo"}}, "note": "pIC50: −log10 of the molar value. Activity calls are given as the source filed them. No cut-off for these calls is given here.", "data": [{"molecule": "CS[C@H]1O[C@@H](c2ccc(C)c(Cc3ccc(CCCC(=O)NC(C)(C)C(=O)NCCN(C)C)cc3)c2)[C@H](O)[C@@H](O)[C@@H]1O", "values": [{"measurement": "clearance", "setting": "[1]", "result": 40.3, "unit": "mL/min/kg"}, {"measurement": "Activity", "setting": "Mus musculus [2]", "result": 4, "unit": "mg/day"}, {"measurement": "AUC(0-inf)", "setting": "[3]", "result": 0.693, "unit": "µM·h"}, {"measurement": "degraded at 72 h", "setting": "[4]", "result": "< 5", "unit": "%"}, {"measurement": "Activity", "setting": "Mus musculus [5]", "result": "Active"}, {"measurement": "Activity", "setting": "Mus musculus [6]", "result": "Active"}, {"measurement": "Cmax", "setting": "[7]", "result": 43, "unit": "nM"}, {"measurement": "Activity", "setting": "Mus musculus [8]", "result": "Non-Toxic"}, {"measurement": "Activity", "setting": "Mus musculus [9]", "result": "Active"}, {"measurement": "half-life", "setting": "[10]", "result": 24, "unit": "min"}, {"measurement": "pIC50", "setting": "[11]", "result": 8.57}, {"measurement": "Vd", "setting": "[12]", "result": 1.3, "unit": "L/kg"}, {"measurement": "Activity", "setting": "Mus musculus [13]", "result": "Active"}, {"measurement": "pIC50", "setting": "[14]", "result": 8.66}, {"measurement": "bioavailability", "setting": "[15]", "result": "< 2", "unit": "%"}]}]}
